Converted amounts (≈) assume the structure as drawn.
Experiments:
Androgen receptor = molecular target: T1, Androgen receptor (Homo sapiens, UniProt P10275); test: Antagonist activity at human androgen receptor in human LNCAP cells harboring firefly luciferase gene after 20 hrs by One-Glo luciferase reporter gene assay; type: cell-based
T1 sequence (P10275 whole entry): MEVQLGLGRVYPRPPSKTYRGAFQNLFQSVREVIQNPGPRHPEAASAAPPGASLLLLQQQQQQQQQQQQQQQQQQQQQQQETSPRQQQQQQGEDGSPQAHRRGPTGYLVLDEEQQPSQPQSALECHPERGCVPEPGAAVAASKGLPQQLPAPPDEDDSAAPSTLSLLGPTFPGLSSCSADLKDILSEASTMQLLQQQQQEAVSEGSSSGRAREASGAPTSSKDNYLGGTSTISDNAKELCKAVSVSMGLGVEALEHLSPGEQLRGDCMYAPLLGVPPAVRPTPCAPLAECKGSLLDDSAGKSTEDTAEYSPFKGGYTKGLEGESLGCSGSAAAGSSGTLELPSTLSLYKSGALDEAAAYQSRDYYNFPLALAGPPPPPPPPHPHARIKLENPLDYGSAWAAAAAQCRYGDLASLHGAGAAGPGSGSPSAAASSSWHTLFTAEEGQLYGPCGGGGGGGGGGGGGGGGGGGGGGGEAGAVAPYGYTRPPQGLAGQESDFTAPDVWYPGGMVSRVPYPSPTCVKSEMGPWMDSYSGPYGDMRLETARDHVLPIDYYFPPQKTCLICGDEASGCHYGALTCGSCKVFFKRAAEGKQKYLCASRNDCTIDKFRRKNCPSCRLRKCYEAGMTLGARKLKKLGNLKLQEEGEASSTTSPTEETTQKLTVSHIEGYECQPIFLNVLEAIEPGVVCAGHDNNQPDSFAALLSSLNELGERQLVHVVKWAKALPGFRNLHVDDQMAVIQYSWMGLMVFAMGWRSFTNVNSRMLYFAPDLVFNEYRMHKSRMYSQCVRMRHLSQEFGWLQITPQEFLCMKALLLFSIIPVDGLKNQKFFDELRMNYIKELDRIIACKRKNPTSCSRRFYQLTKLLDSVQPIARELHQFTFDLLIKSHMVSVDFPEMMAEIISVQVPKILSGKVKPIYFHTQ
How it was run: (§1)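 Cell-based luciferase reporter assays for GR, AR and PR, run in agonist and antagonist modes. Potency and Emax are averages of at least two determinations, reported with SD.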

[1] = molecular target: T2, Glucocorticoid receptor (Homo sapiens) (UniProt P04150); test: Antagonist activity at human glucocorticoid receptor expressed in CHO-K1 cells harboring firefly luciferase gene assessed as inhibition of glucocorticoid receptor activity at 0.01 to 10000 nM after 20 hrs by One-Glo luciferase reporter gene assay relative to mifepristone; type: cell-based; design: scale not given: the % may be the effect or the level left; how it was run: as §1
T2 sequence (whole entry): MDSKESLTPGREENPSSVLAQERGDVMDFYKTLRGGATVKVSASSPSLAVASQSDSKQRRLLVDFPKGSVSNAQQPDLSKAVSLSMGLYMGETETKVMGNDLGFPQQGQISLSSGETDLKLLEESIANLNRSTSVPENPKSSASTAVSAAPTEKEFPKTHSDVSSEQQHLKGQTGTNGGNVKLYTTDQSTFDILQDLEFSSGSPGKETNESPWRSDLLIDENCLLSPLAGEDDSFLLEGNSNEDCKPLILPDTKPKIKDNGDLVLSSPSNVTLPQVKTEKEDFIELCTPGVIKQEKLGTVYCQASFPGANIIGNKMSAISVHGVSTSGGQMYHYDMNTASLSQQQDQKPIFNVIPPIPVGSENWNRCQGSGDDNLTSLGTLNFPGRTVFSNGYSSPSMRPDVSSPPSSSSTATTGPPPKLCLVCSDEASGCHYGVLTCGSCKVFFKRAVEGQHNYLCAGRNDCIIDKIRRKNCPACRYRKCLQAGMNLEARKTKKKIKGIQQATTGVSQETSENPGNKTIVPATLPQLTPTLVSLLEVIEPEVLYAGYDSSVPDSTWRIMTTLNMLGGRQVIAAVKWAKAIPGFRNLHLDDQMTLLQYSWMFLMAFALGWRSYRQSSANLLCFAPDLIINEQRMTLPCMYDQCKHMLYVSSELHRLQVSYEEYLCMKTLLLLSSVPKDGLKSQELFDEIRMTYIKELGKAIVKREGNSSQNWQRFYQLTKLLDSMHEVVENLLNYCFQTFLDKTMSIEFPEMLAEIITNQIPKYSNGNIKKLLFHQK

Cytochrome P450 2C8 = molecular target: T3, Cytochrome P450 2C8 (Homo sapiens, UniProt P10632); test: Inhibition of CYP2C8 (unknown origin) using paclitaxel as substrate; type: ADME
T3 sequence (P10632 whole entry): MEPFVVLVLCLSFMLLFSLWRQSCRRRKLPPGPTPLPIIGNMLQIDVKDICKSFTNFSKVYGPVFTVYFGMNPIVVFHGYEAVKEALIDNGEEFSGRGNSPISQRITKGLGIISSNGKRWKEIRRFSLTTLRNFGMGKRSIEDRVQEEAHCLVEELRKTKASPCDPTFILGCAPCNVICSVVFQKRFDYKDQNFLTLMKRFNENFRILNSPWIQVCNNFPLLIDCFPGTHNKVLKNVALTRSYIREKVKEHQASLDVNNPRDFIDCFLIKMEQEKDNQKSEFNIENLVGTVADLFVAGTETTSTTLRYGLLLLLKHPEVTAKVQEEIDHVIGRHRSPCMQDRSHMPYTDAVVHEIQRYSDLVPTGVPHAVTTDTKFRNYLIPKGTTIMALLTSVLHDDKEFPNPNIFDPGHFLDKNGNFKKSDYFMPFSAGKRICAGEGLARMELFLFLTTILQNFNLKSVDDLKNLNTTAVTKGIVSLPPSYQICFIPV

[2] = Half-life in rat at 0.5 mg/kg, iv; type: ADME, organism-based; details: in vivo
How it was run: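 Rat PK study. The iv dose of 0.5 mg/kg was given in 10% DMSO, 70% PEG 400 and 20% water. The oral dose of 5 mg/kg was given in 5% DMSO / 95% of 0.2% Tween 80 in 0.25% CMC, adjusted to pH 4 for one compound. Read-outs were CL, Vss, iv t1/2, F, Cmax and AUC.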

[3] = Solubility of compound in fasted state simulated gastric fluid at pH 1.2; type: physicochemical
[4] = Solubility of compound in fasted state simulated intestinal fluid at pH 6.5; type: physicochemical
Mus musculus = test: In vivo antagonist activity at glucocorticoid receptor in tumor of human HCC1806 cells xenografted in hsd:athymic Nude-Foxn1nu mouse assessed as reduction in cortisol-stimulated FKBP5 mRNA expression at 150 mg/kg, po administered as single dose via gavage and measured at 6 hrs post cortisol addition by qRT-PCR analysis (reference value: 2.3 to 4); type: functional
How it was run: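 HCC1806 TNBC xenograft tumors in mice. Cortisol 5 mg/kg given orally as a bolus to activate GR. The compound was given as a single oral gavage dose of 150 mg/kg, with vehicle controls. Tumors were collected 3 and 6 h after cortisol, and FKBP5 mRNA was measured by RT-qPCR relative to vehicle. n = 3 mice/group. One-way ANOVA with Dunnett's test versus vehicle.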

With CC#C[C@]1(O)CC[C@H]2[C@@H]3CCC4=CC(=O)CC[C@]4(C)[C@H]3[C@@H](c3ccc(N(C)C)cc3)C[C@@]21C the IC50 (Androgen receptor) was 0.912 µM, the Activity [1] was 100% and the IC50 (Cytochrome P450 2C8) was 8 µM. It also gave a half-life [2] of 1.8 h, a solubility [3] of 1130 µM (≈ 504 µg/mL) and a solubility [4] of 59.5 µM (≈ 26.5 µg/mL). For the same compound, the “fold change (FC)” value (Mus musculus) was 2.3.

From ChEMBL document CHEMBL4406804, “Discovery of a Potent Steroidal Glucocorticoid Receptor Antagonist with Enhanced Selectivity against the Progesterone and Androgen Receptors (OP-3633)” (J Med Chem, 2019)
